In ChEMBL document CHEMBL1667766, “Synthesis of elastin based peptides conjugated to benzisoxazole as a new class of potent antimicrobials--A novel approach to enhance biocompatibility” (2011):
≈ marks a conversion by molar mass, not a printed value. *1 amine or outer side, *2 acyl side, *3 side chain or, on linkers, in order; H or OH if unused. Where a SMILES comes first, the peptide text is derived from it. [ ]: non-standard residue; d: D form. The star is where a group is joined. X2 = CC(C)[C@H](N[*:1])C(=O)NC(=O)[*:2]; X1 = Fc1ccc2c(C3CCN(*)CC3)noc2c1; Boc = CC(C)(C)OC(=O)*; OcHex = C1CCC(O*)CC1

Key:
Format in all cases: functional
Escherichia coli [1] = test: Antimicrobial activity against Escherichia coli after 72 hrs by microdilution method
Aspergillus flavus [2] = test: Antifungal activity against Aspergillus flavus after 72 hrs by microdilution method
Xanthomonas oryzae [3] = test: Antimicrobial activity against Xanthomonas oryzae after 72 hrs by microdilution method
Staphylococcus [4] = test: Antimicrobial activity against coagulase positive Staphylococcus after 72 hrs by microdilution method
Aspergillus niger [5] = test: Antifungal activity against Aspergillus niger after 72 hrs by microdilution method
Fusarium oxysporum [6] = test: Antifungal activity against Fusarium oxysporum after 72 hrs by microdilution method
Klebsiella pneumoniae [7] = test: Antimicrobial activity against Klebsiella pneumoniae after 72 hrs by microdilution method
Klebsiella pneumoniae [8] = test: Antimicrobial activity against Klebsiella pneumoniae after 24 hrs by agar well diffusion method
Procedure, shortened: (§1)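 Bacteria grown in nutrient broth at 37 °C for 24 h, subcultured in 25 mL broth at room temperature, then spread on nutrient agar. Wells (6 mm cork borer) filled with 0.1 mL test solution in DMSO, prepared from a 1 mg/mL stock. Amoxicillin as reference, DMSO as negative control. Plates kept 24 h at 37 °C; inhibition zone measured in mm.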

Escherichia coli [9] = test: Antimicrobial activity against Escherichia coli after 24 hrs by agar well diffusion method; procedure, shortened: as §1
Xanthomonas oryzae [10] = test: Antimicrobial activity against Xanthomonas oryzae after 24 hrs by agar well diffusion method
Fusarium oxysporum [11] = test: Antifungal activity against Fusarium oxysporum after 24 hrs by agar well diffusion method
Procedure, shortened: (§2)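 Fungi subcultured in 25 mL nutrient broth for one day to give inoculum, then spread on solidified Sabouraud agar. Wells punched with a 6 mm cork borer and filled with 0.1 mL test solution in DMSO, prepared from a 1 mg/mL stock. Bavistin as reference, DMSO as negative control. Read-out is inhibition zone diameter (mm).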

Staphylococcus [12] = test: Antimicrobial activity against coagulase positive Staphylococcus after 24 hrs by agar well diffusion method; procedure, shortened: as §1
Aspergillus niger [13] = test: Antifungal activity against Aspergillus niger after 24 hrs by agar well diffusion method; procedure, shortened: as §2
Aspergillus flavus [14] = test: Antifungal activity against Aspergillus flavus after 24 hrs by agar well diffusion method; procedure, shortened: as §2

SMILES	MIC (Escherichia coli [1]) [µg/mL]	MIC (Aspergillus flavus [2]) [µg/mL]	MIC (Xanthomonas oryzae [3]) [µg/mL]	MIC (Staphylococcus [4]) [µg/mL]	MIC (Aspergillus niger [5]) [µg/mL]	MIC (Fusarium oxysporum [6]) [µg/mL]	MIC (Klebsiella pneumoniae [7]) [µg/mL]	inhibition zone (IZ) (Klebsiella pneumoniae [8]) [mm]	inhibition zone (IZ) (Escherichia coli [9]) [mm]	inhibition zone (IZ) (Xanthomonas oryzae [10]) [mm]	inhibition zone (IZ) (Fusarium oxysporum [11]) [mm]	inhibition zone (IZ) (Staphylococcus [12]) [mm]	inhibition zone (IZ) (Aspergillus niger [13]) [mm]	inhibition zone (IZ) (Aspergillus flavus [14]) [mm]
CC(C)(C)OC(=O)N[C@@H](Cc1ccccc1)C(=O)O	> 50	> 50	> 50	> 50	> 50	> 50	> 50	–	–	–	–	–	–	–
N[C@@H](Cc1ccccc1)C(=O)N1CCC(c2noc3cc(F)ccc23)CC1.O=C(O)C(F)(F)F	20	22	15	18	18	21	16	10	14	11	14	9	16	11
N[C@@H](Cc1c[nH]c2ccccc12)C(=O)N1CCC(c2noc3cc(F)ccc23)CC1.O=C(O)C(F)(F)F	38	41	26	36	32	39	31	5	8	6	7	4	11	4
N[C@@H](Cc1ccc(O)cc1)C(=O)N1CCC(c2noc3cc(F)ccc23)CC1.O=C(O)C(F)(F)F	40	43	29	39	34	41	34	4	7	5	6	4	10	3
CC[C@@H](C)[C@H](NC(=O)CNC(=O)CN)C(=O)N1CCC[C@H]1C(=O)N1CCC(c2noc3cc(F)ccc23)CC1.O=C(O)C(F)(F)F	15	16	12	14	13	17	12	14	20	15	18	12	22	14
Fc1ccc2c(C3CCNCC3)noc2c1	> 50	> 50	> 50	> 50	> 50	> 50	> 50	3	3	4	4	3	3	2
CC[C@@H](C)[C@H](NC(=O)CNC(=O)CNC(=O)OC(C)(C)C)C(=O)N1CCC[C@H]1C(=O)O	> 50	> 50	> 50	> 50	> 50	> 50	> 50	–	–	–	–	–	–	–
CC(C)(C)OC(=O)N[C@@H](Cc1c[nH]c2ccccc12)C(=O)O	> 50	> 50	> 50	> 50	> 50	> 50	> 50	–	–	–	–	–	–	–
CC(C)[C@H](NC(=O)CNC(=O)[C@@H]1CCCN1C(=O)[C@H](Cc1ccccc1)NC(=O)CNC(=O)[C@H](CCC(=O)OC1CCCCC1)NC(=O)CNC(=O)OC(C)(C)C)C(=O)NCC(=O)N[C@H](C(=O)N1CCC[C@H]1C(=O)NCC(=O)N[C@H](C(=O)NCC(=O)N[C@H](C(=O)N1CCC[C@H]1C(=O)NCC(=O)N[C@H](C(=O)NCC(=O)N[C@H](C(=O)N1CCC[C@H]1C(=O)NCC(=O)N[C@@H](Cc1ccccc1)C(=O)NCC(=O)N[C@@H](Cc1ccccc1)C(=O)N1CCC[C@H]1C(=O)NCC(=O)N[C@@H](Cc1ccccc1)C(=O)NCC(=O)N[C@@H](Cc1ccccc1)C(=O)N1CCC[C@H]1C(=O)O)C(C)C)C(C)C)C(C)C)C(C)C)C(C)C (Boc-GE(OcHex)GFPGVGVPGVGVPGVGVPGFGFPGFGFP-OH)	> 50	> 50	> 50	> 50	> 50	> 50	> 50	–	–	–	–	–	–	–
CC(C)[C@H](NC(=O)CNC(=O)[C@@H]1CCCN1C(=O)[C@H](Cc1ccccc1)NC(=O)CNC(=O)[C@H](Cc1ccccc1)NC(=O)CNC(=O)[C@@H]1CCCN1C(=O)[C@H](Cc1ccccc1)NC(=O)CNC(=O)[C@@H](NC(=O)CNC(=O)[C@@H]1CCCN1C(=O)[C@@H](NC(=O)NC(=O)[C@@H](NC(=O)CNC(=O)[C@@H]1CCCN1C(=O)[C@H](Cc1ccccc1)NC(=O)CNC(=O)[C@H](CCC(=O)OC1CCCCC1)NC(=O)CNC(=O)OC(C)(C)C)C(C)C)C(C)C)C(C)C)C(=O)NCC(=O)N[C@H](C(=O)N1CCC[C@H]1C(=O)NCC(=O)N[C@H](C(=O)NCC(=O)N[C@@H](Cc1ccccc1)C(=O)N1CCC[C@H]1C(=O)O)C(C)C)C(C)C (Boc-GE(OcHex)GFPG[X2]VPGVGFPGFGFPGVGVPGVGFP-OH)	> 50	> 50	> 50	> 50	> 50	> 50	> 50	–	–	–	–	–	–	–
CC(C)(C)OC(=O)NCC(=O)N[C@@H](Cc1ccccc1)C(=O)NCC(=O)N[C@@H](Cc1ccccc1)C(=O)N1CCC[C@H]1C(=O)O (Boc-GFGFP-OH)	> 50	> 50	> 50	> 50	> 50	> 50	> 50	–	–	–	–	–	–	–
C[C@H](NC(=O)CNC(=O)CNC(=O)OC(C)(C)C)C(=O)N1CCC[C@H]1C(=O)O (Boc-GGAP-OH)	> 50	> 50	> 50	> 50	> 50	> 50	> 50	–	–	–	–	–	–	–
CC(C)(C)OC(=O)NCC(=O)NCC(=O)N[C@@H](Cc1ccccc1)C(=O)N1CCC[C@H]1C(=O)O (Boc-GGFP-OH)	> 50	> 50	> 50	> 50	> 50	> 50	> 50	–	–	–	–	–	–	–
CC(C)[C@H](NC(=O)CNC(=O)OC(C)(C)C)C(=O)NCC(=O)N[C@H](C(=O)N1CCC[C@H]1C(=O)O)C(C)C (Boc-GVGVP-OH)	> 50	> 50	> 50	> 50	> 50	> 50	> 50	–	–	–	–	–	–	–
CC(C)[C@H](NC(=O)CNC(=O)[C@@H]1CCCN1C(=O)[C@H](Cc1ccccc1)NC(=O)CNC(=O)[C@H](CCC(=O)O)NC(=O)CN)C(=O)NCC(=O)N[C@H](C(=O)N1CCC[C@H]1C(=O)NCC(=O)N[C@H](C(=O)NCC(=O)N[C@H](C(=O)N1CCC[C@H]1C(=O)NCC(=O)N[C@H](C(=O)NCC(=O)N[C@H](C(=O)N1CCC[C@H]1C(=O)NCC(=O)N[C@@H](Cc1ccccc1)C(=O)NCC(=O)N[C@@H](Cc1ccccc1)C(=O)N1CCC[C@H]1C(=O)NCC(=O)N[C@@H](Cc1ccccc1)C(=O)NCC(=O)N[C@@H](Cc1ccccc1)C(=O)N1CCC[C@H]1C(=O)N1CCC(c2noc3cc(F)ccc23)CC1)C(C)C)C(C)C)C(C)C)C(C)C)C(C)C.O=C(O)C(F)(F)F (H-GEGFPGVGVPGVGVPGVGVPGFGFPGFGFP-X1)	10	3	9	11	3	4	9	17	15	18	31	20	36	32
CC(C)[C@H](NC(=O)CNC(=O)[C@@H]1CCCN1C(=O)[C@H](Cc1ccccc1)NC(=O)CNC(=O)[C@H](Cc1ccccc1)NC(=O)CNC(=O)[C@@H]1CCCN1C(=O)[C@H](Cc1ccccc1)NC(=O)CNC(=O)[C@@H](NC(=O)CNC(=O)[C@@H]1CCCN1C(=O)[C@@H](NC(=O)NC(=O)[C@@H](NC(=O)CNC(=O)[C@@H]1CCCN1C(=O)[C@H](Cc1ccccc1)NC(=O)CNC(=O)[C@H](CCC(=O)O)NC(=O)CN)C(C)C)C(C)C)C(C)C)C(=O)NCC(=O)N[C@H](C(=O)N1CCC[C@H]1C(=O)NCC(=O)N[C@H](C(=O)NCC(=O)N[C@@H](Cc1ccccc1)C(=O)N1CCC[C@H]1C(=O)N1CCC(c2noc3cc(F)ccc23)CC1)C(C)C)C(C)C.O=C(O)C(F)(F)F (H-GEGFPG[X2]VPGVGFPGFGFPGVGVPGVGFP-X1)	12	4	10	13	4	5	10	11	12	14	28	16	34	28
CC1(C)S[C@@H]2[C@H](NC(=O)[C@H](N)c3ccc(O)cc3)C(=O)N2[C@H]1C(=O)O [AMOXICILLIN]	24 (≈ 65.7 µM)	–	18 (≈ 49.3 µM)	23 (≈ 62.9 µM)	–	–	20 (≈ 54.7 µM)	8	11	8	–	7	–	–
COC(=O)Nc1nc2ccccc2[nH]1 [CARBENDAZIM]	–	26 (≈ 136 µM)	–	–	22 (≈ 115 µM)	25 (≈ 131 µM)	–	–	–	–	10	–	12	7
